Screening data as filed in PubChem.
Only some compounds are listed: those with a hit (about 1.9% of all), similar ones and a draw of the others.
Rad51 HR inh = blocks human Rad51 in homologous recombination | Q06609 | hRad51 DNA strand exchange, fluorescence dequenching | actives 0.085% (n = 200,000) | inhibition, % at 10 µM;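 active = inhibition above 40% at the single screening dose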;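 also: 0% = DMSO control wells and 100% = blanks with heterologous ssDNA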
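Test system: preformed human Rad51 ssDNA filaments. Compound dosing: single dose, 10 µM final compound. Incubation: filaments 15 min 37 °C, then compound 30 min. Technique: FRET fluorescence dequenching, excitation 485 nm, emission 520 nm. Read-out basis: percent inhibition from fluorescence, normalised to plate control and blank means. Benchmarks: plate controls and plate blanks.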
Hsp70 act = Hsp70 transcriptional activation, primary screen. HeLa Hsp70 promoter luciferase reporter, luminescence; scaled: vehicle 0, proteasome-inhibitor control 100%. activation, % at 10 µM. actives 0.04% (n = 200,000). AID 1203;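 active = activation above the mean across all tested compounds plus 3 SD, cutoff set per campaign, cut at about 5.5% in these data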;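 also: 100% = MG132 at 30 µM as the positive control and 0% = DMSO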
ABHD5 PLIN5 PPI = ABHD5-PLIN5 protein interaction inhibition; Q00G26+Q8WTS1; Split G. princeps luciferase complementation, luminescence, 4 h; inhibition, % at 4 µM; actives 0.78% (n = 360,000);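 active = inhibition above the mean inhibition across every tested compound plus 3 SD, cut at about 22% in these data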;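 also: 0% = DMSO only wells and the 100% control is not disclosed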
Target sequence (Q00G26 whole entry, looked up): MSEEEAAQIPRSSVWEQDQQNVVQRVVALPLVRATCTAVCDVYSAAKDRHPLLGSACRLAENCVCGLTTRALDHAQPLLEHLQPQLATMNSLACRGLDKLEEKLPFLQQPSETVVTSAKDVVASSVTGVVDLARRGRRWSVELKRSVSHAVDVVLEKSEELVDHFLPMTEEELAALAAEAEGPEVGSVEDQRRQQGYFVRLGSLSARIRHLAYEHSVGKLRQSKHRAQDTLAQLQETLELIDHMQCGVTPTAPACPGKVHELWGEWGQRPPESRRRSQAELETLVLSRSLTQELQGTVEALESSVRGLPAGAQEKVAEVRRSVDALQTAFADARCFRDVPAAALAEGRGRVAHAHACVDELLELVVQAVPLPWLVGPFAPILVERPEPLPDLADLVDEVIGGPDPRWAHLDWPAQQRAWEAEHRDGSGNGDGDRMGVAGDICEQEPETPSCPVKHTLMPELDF
Target sequence (Q8WTS1 whole entry, looked up): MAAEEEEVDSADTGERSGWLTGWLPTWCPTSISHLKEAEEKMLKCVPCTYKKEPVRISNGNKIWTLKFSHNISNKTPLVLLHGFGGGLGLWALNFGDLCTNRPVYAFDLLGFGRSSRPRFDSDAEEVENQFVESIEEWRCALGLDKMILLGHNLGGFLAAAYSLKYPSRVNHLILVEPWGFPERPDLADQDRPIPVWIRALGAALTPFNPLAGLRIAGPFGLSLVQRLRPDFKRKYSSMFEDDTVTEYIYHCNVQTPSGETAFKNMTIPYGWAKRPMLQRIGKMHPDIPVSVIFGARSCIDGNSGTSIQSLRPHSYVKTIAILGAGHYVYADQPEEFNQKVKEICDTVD
HIF activator = HIF pathway transcriptional activation; U2OS HRE-luciferase reporter, luminescence; normalized: DMSO 0%, desferrioxamine 100%; activation, % at 7.5 µM (by protocol); actives 0.32% (n = 300,000);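 active = mean activation of at least 10% of the iron chelator positive control signal, with at least half of replicates also reaching 10%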
TAG inh = reduces triacylglycerol accumulation in H9c2 cells | inhibition, % at 12.5 µM | Nile Red lipid (TAG) fluorescence; cells loaded with 200 µM oleic acid | AID 651582 | actives 0.66% (n = 230,000);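 active = pattern-corrected inhibition of lipid staining of at least 50% with the nuclear-stain viability signal not falling by more than 50%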;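 also: 0% = DMSO wells and 100% = triacsin C control wells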
GAA850 FXN act = activators of GAA850 frataxin (FXN) promoter; activation, % at 6 µM; AID 540364; HEK293 lucGAA850 FXN promoter luciferase reporter, 24 h; percent of 10 µM SAHA response; actives 0.56% (n = 360,000);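 active = activation above the average of all compounds screened plus 3 SD, cutoff fixed separately per campaign, cut at about 7.5% in these data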;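 also: 0% = DMSO wells and 100% = 10 µM SAHA wells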
Numbers without * were called inactive; · = no result given.

SMILES	Rad51 HR inh	Hsp70 act	ABHD5 PLIN5 PPI	HIF activator	TAG inh	GAA850 FXN act
COc1ccc(C)cc1N=Nc1ccc(O)c2ncccc12	3	-1	9	4	·	-4
COc1cccc(/C=N/NC(=O)c2c(C)nc3ccc(Cl)cn23)c1O	·	·	3	86*	·	-10
CC(=NNc1nc2ccccc2o1)c1ncccn1	·	·	3	·	51*	-15
COc1ccccc1-n1c(SCC(=O)NCC2CCCO2)nc2c([nH]c3ccccc32)c1=O (stereo unspecified)	·	·	-2	0	0	-4
CCCCCOc1ccc(C(=O)CCC(=O)N2CCCC2)cc1	·	·	-3	0	·	2
CC(C)C[C@H]1CNC(=S)N1C[C@H]1CCCN1C[C@H](CC(C)C)N1C[C@H](Cc2ccc(O)cc2)N(CC2CCCCC2)C1=S	·	·	8	·	·	·
CC1(c2cc([N+](=O)[O-])cc([N+](=O)[O-])c2)CC(C)(C)N(C(=O)c2ccccc2)c2ccccc21 (stereo unspecified)	-2	0	5	-1	91*	-1
COc1cccc(/C=N/NC(=O)c2ccc(-c3ccccc3)cc2)c1O	-4	0	-3	47*	34	-8
CCCCCOc1ccc(Br)cc1/C(C)=N/NC1=NCCN1	·	0	7	1	69*	-1
Oc1ccc2ccccc2c1N=Nc1ccccc1F	-2	·	5	1	36	3
O=C(COc1cccnc1[N+](=O)[O-])NCCc1ccc(F)cc1	-6	0	2	0	0	0
O=C(/C=C/c1ccc(N2CCCCC2)c([N+](=O)[O-])c1)c1ccc(O)cc1	20	2	22*	8	-8	2
COc1cc(CNc2ccc(N3CCCC3)cc2)cc(Cl)c1OC	1	0	-4	-2	54*	-6
Cc1cc2oc(=O)sc2cc1NS(=O)(=O)c1cccc2cccnc12	·	·	-11	0	·	1
CCN(C)C1CN(Cc2cn(Cc3ccc(F)cc3)nn2)S(=O)(=O)C1 (stereo unspecified)	·	·	-1	·	·	·
CCOc1ccc(C(=O)C(CN2CCOCC2)c2ccccc2)cc1 (stereo unspecified)	·	-1	7	0	·	-3
O=C(CNC(=O)c1ccc(Cl)cc1)OC1CCOC1=O (stereo unspecified)	-2	0	5	0	·	1
O=c1[nH]ncc(N/N=C\c2cccnc2)c1Cl	·	·	-3	0	14	0
O=C(NNS(=O)(=O)c1ccc([N+](=O)[O-])cc1)C(=O)Nc1cccc(C(=O)O)c1	·	·	-1	0	·	3
COc1ccc(NC(=S)NCc2cccnc2)cc1	·	0	-3	585*	·	0
Cc1cc(N2C(=O)C=CC2=O)c([N+](=O)[O-])cc1C	5	0	33*	0	·	-1
O=S(=O)(Nc1ccc(Br)cc1)c1cccc2nonc12	·	·	2	0	10	4
COc1ccc2sc(-c3ccc(S(C)(=O)=O)cc3)c(C#CCO)c2c1	·	·	6	·	5	2
O=C(CCc1ccccc1)Nc1ccnn1C1CCN(C/C=C/c2ccccc2)CC1	·	·	-3	435*	·	1
C[C@H](Cc1ccccc1)Nc1ncnc2c1ncn2[C@@H]1O[C@H](CO)[C@@H](O)[C@H]1O	·	·	-4	·	-11	7
SMILES	Rad51 HR inh	Hsp70 act	ABHD5 PLIN5 PPI	HIF activator	TAG inh	GAA850 FXN act
CC(=NNc1nc2ccccc2s1)c1ncccn1	·	·	-2	·	63*	-14
O=C(c1ccc(Br)s1)N1CCN(c2ccccn2)CC1	·	·	-2	0	0	0
O=C(Nc1cccc(C(F)(F)F)c1)c1ccc2nc(-c3ccco3)c(-c3ccco3)nc2c1	6	1	38*	-1	16	2
COc1ccc2ccccc2c1/C=N\NC(=O)c1cccnc1	·	·	-2	0	-1	1
Cc1cc(NC2CCCCC2)nc(NCc2ccccc2)n1	·	-1	15	0	·	-1
Cn1nccc1C(=O)N/N=C/c1c(O)ccc2ccccc12	·	·	4	101*	·	-12
CC(C)CN(CCNC(=O)c1cn(C)c2ccc(S(=O)(=O)N3CCCC3)cc2c1=O)CC(C)C	·	·	4	184*	·	-1
CS(=O)(=O)c1ccc(C(=O)OCC(=O)NCc2cccs2)cc1[N+](=O)[O-]	·	·	16	·	51*	8.8*
COc1ccc(C2(CNC(=O)/C=C\c3ccco3)CCCC2)cc1OC	-4	0	22*	-1	12	-2
Cc1ccc(NC(=O)/C(=C\c2ccc([N+](=O)[O-])cc2)NC(=O)c2ccccc2)cc1	8	1	-2	-23	-32	-1
Cc1ccc(C(C(=O)NC(C)(C)C)N(CC2CCCO2)C(=O)CCC(=O)Nc2ccccn2)cc1 (stereo unspecified)	·	·	0	0	·	-1
Cc1c(C(=O)OCCOC(C)C)[nH]c2c1C(=O)CC(c1ccco1)C2 (stereo unspecified)	-5	1	30*	2	43	0
O=C(N/N=C/c1c(O)ccc2ccccc12)c1ccc(Br)o1	·	·	2	59*	16	-7
O=S(=O)(O)c1cccc2c(N=Nc3ccc(O)c4ncccc34)cccc12	·	·	36*	-2	·	-1
CC(C)[C@H]1COCCS(=O)(=O)N1Cc1ccccc1-c1cccc(Cl)c1	·	·	-3	·	-6	-2
Cc1ccsc1/C=N/N1CCN(c2ccccn2)CC1	-8	·	-9	1	-7	3
Cc1ccccc1N=Nc1ccc(O)c2ncccc12	0	0	6	38*	86*	2
CS(=O)(=O)c1cc([N+](=O)[O-])c(Sc2nc3ccccc3[nH]2)c([N+](=O)[O-])c1	3	0	48*	1	·	0
CN1CCN(c2ccc(Cl)cc2NC(=O)/C=C/c2cccc(F)c2)CC1	4	0	22*	-1	37	1
COC(=O)C1=C(\O)CCCC/C=C\1C(=O)O	·	·	22*	·	-11	1
CC(C)n1cnc2c(N(C)c3ccccc3)nc(N(CCN(C)C)Cc3ccccc3)nc21	-1	·	21	-1	52*	-4
Cn1cc(C(=O)N/N=C/c2c(O)ccc3ccccc23)ccc1=O	-6	0	-2	88*	26	-8
CCN(CC)C(=O)c1cc(-c2ccc3c(c2)OCO3)on1	·	·	3	-3	·	5
CC1CCN(c2ccccc2NC(=O)c2cc([N+](=O)[O-])ccc2N2CCOCC2)CC1	·	·	-4	0	-16	12*
